# Source: PubChem (several laboratories)
# Shown are actives, neighbours in structure and some others; about 1.6% of the full set was active somewhere.
# NR2E3 ag-1 – NR2E3 (human) agonism. hit rate 0.12% among 320,000. Q9Y5X4. inhibition of corepressor binding, % at 4.78 µM. GST-NR2E3/biotin-RetCOR TR-FRET, 1536-well. AID 2300;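 active = percent inhibition above the cutoff of mean plus 3 SD of all tested compounds, set per screening campaign, cut at about 20% in these data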
#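 Material: NR2E3–RetCOR corepressor complex | Quantity: 1.35 nM GST-tagged NR2E3 final | Schedule: 5 h at 4 °C | Replication: Singlicate compound wells | Reagent: RetCOR corepressor, biotinylated, 7 nM | Controls: Biotin wells as high control, 0.6% DMSO wells as low control | Signal: TR-FRET, Eu(K)-anti-GST donor, streptavidin-D2 acceptor, ex 340, em 617/671 nm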
# NR2E3 ag-2 – activates human NR2E3 receptor; CHO-S Gal4-NCOR/VP16-NR2E3 two-hybrid, luciferase; inhibition of corepressor binding, % at 3.98 µM; hit rate 0.35% among 360,000;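 active = inhibition above the mean of all tested compounds plus 3 SD, cut at about 70% in these data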;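 also: higher means lower luciferase signal from less NR2E3 corepressor binding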
# NR1D1 modulator – modulators of human Rev-erb alpha DNA binding | activity, % at 10 µM | Rev-erbα–FITC-DNA binding, fluorescence polarization, 90 min | AID 1259318 | hit rate 0.79% among 370,000 | P20393;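 active = activity above about 14%, limit read from the data; passing the limit was not always enough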
# PG9 binder – PG9 antibody binding by small molecule | TR-FRET gp120-PG9 antibody binding | AID 624416 | hit rate 0.43% among 360,000 | inhibition, % at 6.7 µM; in the data active = inhibition above about 8.5%
# PKA-R1A act – activates the PKA-R1A holoenzyme complex; P00514+P68181; PKA-R1A dissociation, Cy5-IP20 fluorescence polarization; scaled: DMSO 0%, 113 µM cGMP 100%; activation, % at 11.4 µM; hit rate 0.083% among 340,000; AID 504707;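 active = percent activation above the mean of all tested compounds plus 3 SD, cut at about 19% in these data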;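 also: higher means more PKAc released from R1A so a rise in polarization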
# PKA-R2B act – PKA-R2B complex activation; P22694+P31323; hit rate 0.079% among 340,000; PKA-R2B holoenzyme dissociation, Cy5-IP20 fluorescence polarization; R2B truncated from residue 108, S112A mutant; 0% DMSO only, 100% 113 µM cGMP; AID 504700; activation, % at 11.4 µM;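 active = activation above a cutoff set at the mean over all compounds plus 3 SD, cut at about 18% in these data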;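 also: higher means more holoenzyme dissociation and a rise in polarization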
# Target sequence (P31323 whole entry, looked up, other chains not shown, the tested form may be a part): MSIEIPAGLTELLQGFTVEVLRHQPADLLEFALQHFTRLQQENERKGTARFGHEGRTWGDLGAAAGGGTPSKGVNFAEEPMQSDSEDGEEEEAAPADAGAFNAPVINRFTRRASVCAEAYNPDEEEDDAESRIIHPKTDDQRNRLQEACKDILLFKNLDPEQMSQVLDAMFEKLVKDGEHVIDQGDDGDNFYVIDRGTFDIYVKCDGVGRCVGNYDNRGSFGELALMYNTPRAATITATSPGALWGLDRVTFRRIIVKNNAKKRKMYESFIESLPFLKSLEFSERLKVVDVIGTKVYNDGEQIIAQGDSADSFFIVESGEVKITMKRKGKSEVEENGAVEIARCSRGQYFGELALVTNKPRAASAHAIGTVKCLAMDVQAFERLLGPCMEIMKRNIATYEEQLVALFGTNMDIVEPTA
# NR2E3 ag conf – confirmation of human NR2E3 agonists. shares compounds with NR2E3 ag-2. CHO-S mammalian two-hybrid NR2E3-NCOR, luciferase luminescence. inhibition, % at 3.98 µM. hit rate 51% among 2,300. AID 624378;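 active = average inhibition above a cutoff equal to the mean inhibition of all tested compounds plus one SD, cut at about 70% in these data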
# VP16 counter – reduces GAL4-VP16 reporter signal in NR2E3 counterscreen. shares compounds with NR2E3 ag-2. hit rate 29% among 2,300. inhibition, % at 3.98 µM. CHO-S GAL4-VP16 luciferase reporter, luminescence. AID 624379;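 active = mean inhibition above a cutoff equal to the average over all tested compounds plus one standard deviation, cut at about 70% in these data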;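 also: luciferase from a UAS reporter driven by GAL4-VP16 transactivation; higher means less reporter light so more repression of VP16 activity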
# Numbers stand for hits; i = inactive; nt = no result given.
SMILES,NR2E3 ag-1,NR2E3 ag-2,NR1D1 modulator,PG9 binder,PKA-R1A act,PKA-R2B act,NR2E3 ag conf,VP16 counter
Cc1ccc(S(=O)(=O)N2[C@@H](c3ccccc3)C(C(=O)O)=CC[C@H]2c2ccc(C(C)C)cc2)cc1,i,i,i,i,i,i,nt,nt
O=C(Nc1nnc(C(F)(F)F)s1)c1ccc(Br)s1,i,i,i,i,i,i,nt,nt
CN(C)Cc1c(O)ccc2c3c(c(=O)oc12)CCCCC3,i,i,i,i,i,i,nt,nt
COc1ccccc1Cn1c(=S)[nH]c2ccc(Br)cc2c1=O,i,i,i,i,i,i,nt,nt
BrC(=C\c1ccccc1)/C=N/n1cnnc1,nt,i,i,i,i,i,i,i
N[C@@H](CSCC(=O)O)C(=O)O,nt,nt,i,nt,nt,nt,nt,nt
O=C(OC12CCCN(C1)/C(=C/c1cccc(Cl)c1)C2)c1cccc(F)c1 (configuration not stated),nt,nt,i,nt,nt,nt,nt,nt
COc1ccc(C(=O)Nc2nc3ccccc3s2)c(OC)c1,i,97,i,i,i,i,89,86
COc1cc(OC)c(-c2c3cc(O)c(=O)cc-3oc3cc(O)c(O)cc23)cc1OC,i,i,i,i,i,i,nt,nt
O=C(c1csc2ccccc12)N1CCN(c2ccc(Cl)c(Cl)c2)CC1,i,i,i,i,i,i,81.2,i
COC(=O)[C@]1(CNC(=O)NCCc2ccc(OC)c(OC)c2)CC(=O)N(C)[C@@H]1c1ccccc1,nt,nt,i,nt,nt,nt,nt,nt
CC(C)c1ccc(-c2nc3ccccc3s2)cc1,i,87.6,i,i,i,i,71.3,i
CC(=O)C1=C(c2ccc(Br)cc2)C(=O)c2ccccc2C1=O,i,103.4,i,i,i,i,98.6,92.3
C/C(=N\NC(=S)NCCc1ccccc1)c1ccc(Cl)cc1,i,i,i,i,i,i,i,i
CCCCC(=O)N1CCN(c2nc3ccc(Cl)cc3s2)CC1,i,i,i,i,i,i,i,i
Cc1cccc(NC(=O)[C@H]2CC(=O)O[C@@H]2c2ccccc2)c1C,nt,nt,i,nt,nt,nt,nt,nt
Brc1ccc(-c2csc(N3CCNCC3)n2)cc1,nt,nt,i,nt,nt,nt,nt,nt
CSc1ccccc1CNc1nc(NCC2CC2)nc2ccsc12,nt,72,i,i,nt,nt,i,i
CCCOc1ccc(OCC(=O)c2[nH]c(C)c(C(C)=O)c2C)cc1,i,79.0,i,nt,i,i,93.9,77.8
N#CCc1ccc(NC(=O)/C=C/c2ccc([N+](=O)[O-])o2)cc1,nt,i,nt,nt,i,i,i,i
CCc1ccc(CN(C)C(=O)c2cc(COc3cccc4cnccc34)on2)cc1,i,107.8,i,i,i,i,98.3,89.0
O=C(CSc1nnnn1-c1ccc2c(c1)OCCO2)Nc1nc2c(s1)CCCC2,i,96,i,i,i,i,98,i
Cc1cc(NC(=O)CSc2nc3c(sc4ccccc43)c(=O)n2CCCN2CCOCC2)n[nH]1,i,72,i,i,i,i,96,i
Cn1c(=O)n(C)c2cc(NS(=O)(=O)c3ccc(C(C)(C)C)cc3)ccc21,i,i,i,i,i,i,82,76
Cc1cc(-n2c(=O)[nH]c(=O)n(C)c2=O)ccc1Oc1ccc(SC(F)(F)F)cc1,nt,nt,i,nt,nt,nt,nt,nt
COC(=O)Cc1c(C)c2ccc(OC3CCCCC3=O)c(C)c2oc1=O (configuration not stated),i,72.0,i,i,i,i,i,i
